Values after ≈ are worked out from the molar mass of the structure shown. Active and inactive are the calls of the source. The calls are words filed in the database; no cut-off is given here.
Key:
[1] = target: T1, MecA (Staphylococcus aureus) (UniProt Q7DHH4); assay: Inhibition of methicillin-resistant Staphylococcus aureus COL PBP2a at 10 uM by competitive assay; conditions: Staphylococcus aureus subsp. aureus COL
T1 sequence (whole entry): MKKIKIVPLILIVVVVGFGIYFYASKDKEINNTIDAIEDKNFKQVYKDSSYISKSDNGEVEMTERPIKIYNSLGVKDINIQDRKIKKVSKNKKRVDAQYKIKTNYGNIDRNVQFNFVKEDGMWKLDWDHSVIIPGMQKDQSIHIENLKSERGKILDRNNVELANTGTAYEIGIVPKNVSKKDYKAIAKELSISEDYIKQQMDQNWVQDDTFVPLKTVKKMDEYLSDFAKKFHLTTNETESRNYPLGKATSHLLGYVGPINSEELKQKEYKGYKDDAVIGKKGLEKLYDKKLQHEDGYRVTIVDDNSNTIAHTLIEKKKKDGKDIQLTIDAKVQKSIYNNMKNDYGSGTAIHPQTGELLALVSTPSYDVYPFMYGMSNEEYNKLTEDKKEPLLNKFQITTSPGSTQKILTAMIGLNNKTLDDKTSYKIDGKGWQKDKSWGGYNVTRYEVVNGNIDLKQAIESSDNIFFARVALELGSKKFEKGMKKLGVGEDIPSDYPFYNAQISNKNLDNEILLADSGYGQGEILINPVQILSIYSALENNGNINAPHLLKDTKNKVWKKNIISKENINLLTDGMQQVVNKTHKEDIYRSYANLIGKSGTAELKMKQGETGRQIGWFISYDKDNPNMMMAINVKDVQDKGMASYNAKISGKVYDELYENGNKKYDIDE
Outline: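 Purified soluble PBP 2A (mecA expressed in E. coli, 97% pure) at 0.8 µM, preincubated with drug 30 min at 30°C. Then 20 µM Bocillin FL added for 10 min at 37°C, quenched with SDS-PAGE buffer and boiled. Drug range 0.5–20 µM; for IC50, BPR 0.5–200 µM or oxacillin 5–6,000 µM. Curve fitting.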

Staphylococcus aureus [2] = assay: Antimicrobial activity against methicillin-resistant Staphylococcus aureus HU25 assessed as concentration required for bacterial subpopulation growth; type: functional
Outline: (§1)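 Etest (manufacturer's method) and population analysis: overnight cultures serially diluted and plated on TSA with increasing oxacillin or BPR, CFU counted after 48 h at 37°C. Colonies from subpopulations growing at high oxacillin or BPR were picked, restreaked on antibiotic-free TSA for three passages, then retested by population analysis.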

Staphylococcus aureus [3] = assay: Antimicrobial activity against methicillin-resistant Staphylococcus aureus BK2529 assessed as concentration required for minimum inhibition of oxacillin-resistant subpopulation growth by Etest; type: functional; outline: as §1
Staphylococcus aureus [4] = assay: Antimicrobial activity against methicillin-resistant Staphylococcus aureus HAR24 assessed as concentration required for minimum inhibition of BRP-resistant subpopulation growth; type: functional; outline: as §1
Staphylococcus aureus [5] = assay: Antimicrobial activity against methicillin-resistant Staphylococcus aureus HAR22 assessed as concentration required for bacterial subpopulation growth; type: functional; outline: as §1
Staphylococcus aureus [6] = assay: Antimicrobial activity against methicillin-resistant Staphylococcus aureus USA300 assessed as concentration required for minimum inhibition of oxacillin-resistant subpopulation growth by Etest; type: functional; outline: as §1
Staphylococcus aureus [7] = assay: Antimicrobial activity against methicillin-resistant Staphylococcus aureus BK2529 assessed as concentration required for minimum inhibition of BRP-resistant subpopulation growth by Etest; type: functional; outline: as §1
Staphylococcus aureus [8] = assay: Antimicrobial activity against methicillin-resistant Staphylococcus aureus BK2529 by Etest; type: functional; outline: as §1
Staphylococcus aureus [9] = assay: Antimicrobial activity against oxacillin-resistant Staphylococcus aureus COLVA harboring Tn1546 transposon by Etest; type: functional
Outline: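 Etest and population analysis: overnight cultures plated on TSA with increasing vancomycin, oxacillin or BPR, CFU counted after 48 h at 37°C. For VRSA strains, vancomycin plates also run with constant 1 µg/ml BPR. Vancomycin Etest read after overnight 37°C incubation on TSA with or without 1 µg/ml BPR.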

Staphylococcus aureus [10] = assay: Antimicrobial activity against methicillin-resistant Staphylococcus aureus USA300 assessed as concentration required for bacterial subpopulation growth; type: functional; outline: as §1
Staphylococcus aureus [11] = assay: Antimicrobial activity against methicillin-resistant Staphylococcus aureus HAR24 assessed as concentration required for bacterial subpopulation growth; type: functional; outline: as §1
Staphylococcus aureus [12] = assay: Antimicrobial activity against methicillin-resistant Staphylococcus aureus COL by Etest; type: functional; outline: as §1
Staphylococcus aureus [13] = assay: Antimicrobial activity against methicillin-resistant Staphylococcus aureus COL assessed as concentration required for bacterial subpopulation growth; type: functional; outline: as §1
Staphylococcus aureus [14] = assay: Antimicrobial activity against methicillin-resistant Staphylococcus aureus HAR22 assessed as concentration required for minimum inhibition of oxacillin-resistant subpopulation growth by Etest; type: functional; outline: as §1
Staphylococcus aureus [15] = assay: Antimicrobial activity against methicillin-resistant Staphylococcus aureus HDE288 assessed as concentration required for minimum inhibition of BRP-resistant subpopulation growth by Etest; type: functional; outline: as §1
Staphylococcus aureus [16] = assay: Antimicrobial activity against methicillin-resistant Staphylococcus aureus USA300 assessed as concentration required for minimum inhibition of BRP-resistant subpopulation growth; type: functional; outline: as §1
Staphylococcus aureus [17] = assay: Antimicrobial activity against methicillin-resistant Staphylococcus aureus HAR24 by Etest; type: functional; outline: as §1
Staphylococcus aureus [18] = assay: Antimicrobial activity against methicillin-resistant Staphylococcus aureus E2125 assessed as concentration required for minimum inhibition of BRP-resistant subpopulation growth by Etest; type: functional; outline: as §1
Staphylococcus aureus [19] = assay: Antimicrobial activity against methicillin-resistant Staphylococcus aureus E2125 assessed as concentration required for minimum inhibition of oxacillin-resistant subpopulation growth by Etest; type: functional; outline: as §1
Staphylococcus aureus [20] = assay: Antimicrobial activity against methicillin-resistant Staphylococcus aureus HAR22 assessed as concentration required for minimum inhibition of BRP-resistant subpopulation growth; type: functional; outline: as §1
Staphylococcus aureus [21] = assay: Antimicrobial activity against methicillin-resistant Staphylococcus aureus HDE288 assessed as concentration required for minimum inhibition of oxacillin-resistant subpopulation growth by Etest; type: functional; outline: as §1
[22] = target: T2, Penicillin-binding protein 4 (Staphylococcus aureus (strain COL)) (UniProt A0A0H2WY27); assay: Displacement of benzyl-[14C]penicillin from Staphylococcus aureus PBP4 by in vitro competitive assay; conditions: Staphylococcus aureus subsp. aureus COL
T2 sequence (whole entry): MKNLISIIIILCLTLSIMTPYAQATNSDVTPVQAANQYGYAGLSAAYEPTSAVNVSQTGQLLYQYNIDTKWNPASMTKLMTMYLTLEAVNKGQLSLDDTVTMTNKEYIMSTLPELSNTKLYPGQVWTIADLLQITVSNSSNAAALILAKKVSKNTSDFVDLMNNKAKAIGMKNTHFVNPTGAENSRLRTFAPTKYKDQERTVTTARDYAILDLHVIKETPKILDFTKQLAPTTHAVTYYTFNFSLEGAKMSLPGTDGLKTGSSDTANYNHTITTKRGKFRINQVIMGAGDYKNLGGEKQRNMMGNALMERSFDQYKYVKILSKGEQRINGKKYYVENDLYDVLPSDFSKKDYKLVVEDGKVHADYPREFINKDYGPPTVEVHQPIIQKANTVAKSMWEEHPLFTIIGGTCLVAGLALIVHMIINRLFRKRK
Outline: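 Membranes came from late-exponential cells of RU130, a PBP 2 insertional mutant of COL. Samples of 150 µg protein were preincubated with increasing drug concentrations for 10 min at 30°C, then labeled with benzyl[14C]penicillin at 20 µg/ml for 10 min at 37°C. The reaction was stopped with excess unlabeled benzylpenicillin in SDS. Read-out was SDS-PAGE with phosphor-screen exposure for 2 weeks.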

Staphylococcus aureus [23] = assay: Antimicrobial activity against methicillin-resistant Staphylococcus aureus HPV107 assessed as concentration required for bacterial subpopulation growth; type: functional; outline: as §1

Nc1nc(/C(=N/O)C(=O)N[C@@H]2C(=O)N3C(C(=O)O)=C(/C=C4\CCN([C@@H]5CCNC5)C4=O)CS[C@H]23)ns1 [CEFTOBIPROLE]
inhibition [1]: 66% | Activity (Staphylococcus aureus [2]): 3 µg/mL | Activity (Staphylococcus aureus [3]): 1.5 µg/mL | Activity (Staphylococcus aureus [4]): 3 µg/mL | Activity (Staphylococcus aureus [5]): 1.5 µg/mL | Activity (Staphylococcus aureus [6]): 1.5 µg/mL | Activity (Staphylococcus aureus [7]): 1.5 µg/mL | MIC (Staphylococcus aureus [8]): 1.5 µg/mL (≈ 2.81 µM) | MIC (Staphylococcus aureus [9]): 1.5 µg/mL (≈ 2.81 µM) | Activity (Staphylococcus aureus [10]): 1.5 µg/mL | Activity (Staphylococcus aureus [11]): 3 µg/mL | MIC (Staphylococcus aureus [12]): 3 µg/mL (≈ 5.61 µM) | Activity (Staphylococcus aureus [13]): 3 µg/mL | Activity (Staphylococcus aureus [14]): 0.8 µg/mL | Activity (Staphylococcus aureus [15]): 1.5 µg/mL | Activity (Staphylococcus aureus [16]): 0.8 µg/mL | MIC (Staphylococcus aureus [17]): 1.5 µg/mL (≈ 2.81 µM) | Activity (Staphylococcus aureus [18]): 1.5 µg/mL | Activity (Staphylococcus aureus [19]): 0.8 µg/mL | Activity (Staphylococcus aureus [20]): 3 µg/mL | Activity (Staphylococcus aureus [21]): 1.5 µg/mL | Activity [22]: Active | Activity (Staphylococcus aureus [23]): 3 µg/mL

Source: ChEMBL document CHEMBL1275462 (Antimicrob Agents Chemother, 2008)
